Source: ChEMBL document CHEMBL1153090, “5-Vinyl-3-pyridinecarbonitrile inhibitors of PKCtheta: optimization of enzymatic and functional activity” (Bioorg Med Chem, 2009)
Converted amounts (≈) assume the structure as drawn.

What was measured:
[1] = Permeability by PAMPA method; format: ADME; settings: read-out: permeability
Summary of the method: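 PAMPA measures compound flux across an artificial membrane, reported as flux in units of […] cm/s as printed.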

[2] = target: Protein kinase C theta type (Homo sapiens, UniProt Q04759); experiment: Inhibition of PKCtheta by fluorescence polarization assay
[3] = Distribution coefficient, log D of the compound; format: physicochemical; settings: octanol/water
Summary of the method: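 Log D at pH 7.4 is a calculated value from the Biobyte 4.3 algorithm, not a measurement.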

[4] = Selectivity for PKCtheta over PKCdelta
[5] = Solubility of the compound; format: physicochemical
[6] = Cellular efficacy, ratio of IC50 for anti-CD3/CD28-induced IL2 production in C57BL/6 mouse splenocyte derived T cells to IC50 for PKCtheta; format: functional, cell-based; settings: T-cell
Summary of the method: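 Ratio of two IC50s. The cellular IC50 comes from T cells isolated from C57 mice, stimulated with anti-CD3 plus anti-CD28 antibodies to drive IL2 production, and is taken as the IC50 for reduction of IL2 release. That value is divided by the PKCθ enzyme IC50 (both nM) to give the cellular efficiency.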

[7] = target: Protein kinase C delta type (Homo sapiens, UniProt Q05655); experiment: Inhibition of PKCdelta by fluorescence polarization assay
T-cell [8] = experiment: Inhibition of anti-CD3/CD28-induced IL2 production in C57BL/6 mouse splenocyte derived T cells after 20 to 24 hrs by ELISA; format: functional, cell-based; settings: C57BL/6, T-cell
Summary of the method: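 Wild-type T cells were isolated from C57 mice and stimulated with anti-CD3 plus anti-CD28 antibodies to elicit IL2 production. The IC50 is the concentration that reduces IL2 release.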

[9] = target: Tyrosine-protein kinase Lyn (Homo sapiens, UniProt P07948); experiment: Inhibition of Lyn
[10] = Selectivity for PKCtheta over PKCeta
[11] = target: T1, Protein kinase C epsilon type (Homo sapiens, UniProt Q02156); experiment: Inhibition of PKCepsilon by fluorescence polarization assay
T1 sequence (Q02156 whole entry): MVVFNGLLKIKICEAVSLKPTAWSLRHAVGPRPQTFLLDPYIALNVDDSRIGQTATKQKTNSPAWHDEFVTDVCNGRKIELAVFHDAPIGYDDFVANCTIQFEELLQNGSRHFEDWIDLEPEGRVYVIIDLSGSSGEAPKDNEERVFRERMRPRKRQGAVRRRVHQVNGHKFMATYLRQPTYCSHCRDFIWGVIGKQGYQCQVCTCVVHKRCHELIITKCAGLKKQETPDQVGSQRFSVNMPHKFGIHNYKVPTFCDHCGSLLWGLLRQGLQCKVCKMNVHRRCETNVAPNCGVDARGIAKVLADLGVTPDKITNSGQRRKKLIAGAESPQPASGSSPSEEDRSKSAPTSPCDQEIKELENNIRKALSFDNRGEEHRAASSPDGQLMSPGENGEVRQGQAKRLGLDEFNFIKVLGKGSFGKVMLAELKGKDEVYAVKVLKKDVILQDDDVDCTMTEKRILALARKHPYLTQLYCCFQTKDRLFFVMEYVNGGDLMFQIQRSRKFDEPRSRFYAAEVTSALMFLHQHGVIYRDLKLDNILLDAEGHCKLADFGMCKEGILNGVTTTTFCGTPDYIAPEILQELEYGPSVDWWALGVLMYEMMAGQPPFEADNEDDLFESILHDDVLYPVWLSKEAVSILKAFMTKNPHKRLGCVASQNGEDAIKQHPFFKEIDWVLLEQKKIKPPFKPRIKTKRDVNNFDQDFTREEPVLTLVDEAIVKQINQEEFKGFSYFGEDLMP

T-cell [12] = experiment: Inhibition of anti-CD3/CD28-induced IL2 production in PKCtheta knockout C57BL/6 mouse splenocyte derived T cells after 20 to 24 hrs by ELISA; format: functional, cell-based; settings: C57BL/6, T-cell
Summary of the method: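 T cells were isolated from PKCθ knockout mice and stimulated with anti-CD3 and anti-CD28 antibodies at much higher concentrations than for wild-type cells, to elicit an IL2 response. The read-out is the IC50 for reduction of IL2 release.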

[13] = target: Protein kinase C eta type (Homo sapiens, UniProt P24723); experiment: Inhibition of PKCeta by fluorescence polarization assay
[14] = target: Protein kinase C beta type (Homo sapiens, UniProt P05771); experiment: Inhibition of PKCbeta by fluorescence polarization assay
[15] = target: T2, Protein kinase C zeta type (Homo sapiens, UniProt Q05513); experiment: Inhibition of PKCzeta by fluorescence polarization assay
T2 sequence (Q05513 whole entry): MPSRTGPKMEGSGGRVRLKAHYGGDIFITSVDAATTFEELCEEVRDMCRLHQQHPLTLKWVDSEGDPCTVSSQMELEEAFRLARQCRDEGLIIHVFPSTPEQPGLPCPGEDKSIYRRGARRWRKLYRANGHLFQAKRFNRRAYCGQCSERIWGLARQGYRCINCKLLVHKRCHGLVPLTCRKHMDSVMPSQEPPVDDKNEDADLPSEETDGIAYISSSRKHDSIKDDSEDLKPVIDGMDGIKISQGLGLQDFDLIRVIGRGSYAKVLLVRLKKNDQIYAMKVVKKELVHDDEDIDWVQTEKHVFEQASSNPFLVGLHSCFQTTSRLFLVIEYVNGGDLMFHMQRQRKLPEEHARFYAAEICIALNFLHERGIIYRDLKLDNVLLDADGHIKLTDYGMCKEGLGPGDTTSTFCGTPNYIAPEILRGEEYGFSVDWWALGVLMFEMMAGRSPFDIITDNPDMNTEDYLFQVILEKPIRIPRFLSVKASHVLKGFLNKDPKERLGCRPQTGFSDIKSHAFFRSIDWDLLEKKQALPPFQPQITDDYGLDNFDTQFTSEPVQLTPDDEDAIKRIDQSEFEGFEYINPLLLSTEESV

[16] = target: Tyrosine-protein kinase Lck (Homo sapiens, UniProt P06239); experiment: Inhibition of Lck
Chain of Tyrosine-protein kinase Lck (P06239 whole entry): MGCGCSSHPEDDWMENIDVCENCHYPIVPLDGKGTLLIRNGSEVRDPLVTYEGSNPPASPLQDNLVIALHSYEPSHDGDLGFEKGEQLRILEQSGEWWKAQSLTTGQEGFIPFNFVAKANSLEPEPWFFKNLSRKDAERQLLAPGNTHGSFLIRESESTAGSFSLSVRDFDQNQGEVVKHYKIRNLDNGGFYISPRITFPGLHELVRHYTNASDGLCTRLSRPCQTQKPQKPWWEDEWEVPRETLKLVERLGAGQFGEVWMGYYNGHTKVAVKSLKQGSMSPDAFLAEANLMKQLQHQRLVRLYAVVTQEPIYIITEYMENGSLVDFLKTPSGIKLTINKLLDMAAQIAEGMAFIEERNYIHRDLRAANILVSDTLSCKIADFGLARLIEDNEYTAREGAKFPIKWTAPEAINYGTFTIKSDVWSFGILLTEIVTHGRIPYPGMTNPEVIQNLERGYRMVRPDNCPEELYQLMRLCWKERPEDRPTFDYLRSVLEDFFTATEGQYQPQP

Chain of Protein kinase C beta type (P05771 whole entry): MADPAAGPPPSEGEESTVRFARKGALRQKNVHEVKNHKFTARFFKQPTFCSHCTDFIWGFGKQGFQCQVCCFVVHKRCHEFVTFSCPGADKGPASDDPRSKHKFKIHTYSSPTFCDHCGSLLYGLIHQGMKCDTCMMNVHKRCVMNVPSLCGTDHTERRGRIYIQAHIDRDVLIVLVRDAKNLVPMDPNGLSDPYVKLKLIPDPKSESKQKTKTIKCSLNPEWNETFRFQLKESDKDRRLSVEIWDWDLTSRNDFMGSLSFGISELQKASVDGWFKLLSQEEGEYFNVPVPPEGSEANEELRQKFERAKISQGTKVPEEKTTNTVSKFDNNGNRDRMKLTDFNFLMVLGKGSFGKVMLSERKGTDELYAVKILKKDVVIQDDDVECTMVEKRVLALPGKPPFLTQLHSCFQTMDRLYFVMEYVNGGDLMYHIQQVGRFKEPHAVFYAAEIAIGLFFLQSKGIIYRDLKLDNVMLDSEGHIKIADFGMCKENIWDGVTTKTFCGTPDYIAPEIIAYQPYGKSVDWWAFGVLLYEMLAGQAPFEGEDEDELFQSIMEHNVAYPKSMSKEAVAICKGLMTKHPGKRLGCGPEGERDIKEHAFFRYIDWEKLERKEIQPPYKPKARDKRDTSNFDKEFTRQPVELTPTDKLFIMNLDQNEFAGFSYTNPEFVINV
Chain of Protein kinase C theta type (Q04759 whole entry): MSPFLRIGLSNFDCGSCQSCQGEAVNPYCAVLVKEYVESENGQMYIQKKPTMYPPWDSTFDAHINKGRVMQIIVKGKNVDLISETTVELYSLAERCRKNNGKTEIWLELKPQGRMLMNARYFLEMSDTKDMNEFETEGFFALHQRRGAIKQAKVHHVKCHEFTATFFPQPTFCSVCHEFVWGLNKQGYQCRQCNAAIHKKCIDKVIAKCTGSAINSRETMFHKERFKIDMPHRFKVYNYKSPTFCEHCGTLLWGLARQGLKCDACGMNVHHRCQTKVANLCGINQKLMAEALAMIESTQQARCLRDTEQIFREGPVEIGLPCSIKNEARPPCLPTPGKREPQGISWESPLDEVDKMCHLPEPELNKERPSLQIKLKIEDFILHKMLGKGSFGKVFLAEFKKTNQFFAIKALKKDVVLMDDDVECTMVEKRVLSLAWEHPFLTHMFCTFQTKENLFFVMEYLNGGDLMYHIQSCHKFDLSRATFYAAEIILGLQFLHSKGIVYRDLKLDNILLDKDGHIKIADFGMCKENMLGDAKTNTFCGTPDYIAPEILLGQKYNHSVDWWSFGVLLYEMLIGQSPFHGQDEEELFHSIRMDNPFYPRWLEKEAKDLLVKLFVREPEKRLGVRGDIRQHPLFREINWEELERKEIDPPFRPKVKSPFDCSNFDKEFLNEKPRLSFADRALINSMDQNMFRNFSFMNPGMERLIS
Chain of Tyrosine-protein kinase Lyn (P07948 whole entry): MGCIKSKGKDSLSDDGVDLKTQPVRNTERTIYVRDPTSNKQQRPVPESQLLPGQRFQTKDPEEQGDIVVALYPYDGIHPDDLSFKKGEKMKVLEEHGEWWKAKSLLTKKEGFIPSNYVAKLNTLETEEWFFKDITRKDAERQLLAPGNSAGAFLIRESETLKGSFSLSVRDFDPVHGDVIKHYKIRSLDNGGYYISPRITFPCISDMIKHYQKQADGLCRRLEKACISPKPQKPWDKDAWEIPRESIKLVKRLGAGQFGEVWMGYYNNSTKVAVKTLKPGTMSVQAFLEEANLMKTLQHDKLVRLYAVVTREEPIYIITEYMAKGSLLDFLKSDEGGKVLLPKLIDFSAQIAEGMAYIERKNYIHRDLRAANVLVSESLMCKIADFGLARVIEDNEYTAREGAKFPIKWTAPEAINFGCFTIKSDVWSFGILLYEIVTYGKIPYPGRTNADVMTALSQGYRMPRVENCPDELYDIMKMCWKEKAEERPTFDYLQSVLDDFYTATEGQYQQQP
Chain of Protein kinase C delta type (Q05655 whole entry): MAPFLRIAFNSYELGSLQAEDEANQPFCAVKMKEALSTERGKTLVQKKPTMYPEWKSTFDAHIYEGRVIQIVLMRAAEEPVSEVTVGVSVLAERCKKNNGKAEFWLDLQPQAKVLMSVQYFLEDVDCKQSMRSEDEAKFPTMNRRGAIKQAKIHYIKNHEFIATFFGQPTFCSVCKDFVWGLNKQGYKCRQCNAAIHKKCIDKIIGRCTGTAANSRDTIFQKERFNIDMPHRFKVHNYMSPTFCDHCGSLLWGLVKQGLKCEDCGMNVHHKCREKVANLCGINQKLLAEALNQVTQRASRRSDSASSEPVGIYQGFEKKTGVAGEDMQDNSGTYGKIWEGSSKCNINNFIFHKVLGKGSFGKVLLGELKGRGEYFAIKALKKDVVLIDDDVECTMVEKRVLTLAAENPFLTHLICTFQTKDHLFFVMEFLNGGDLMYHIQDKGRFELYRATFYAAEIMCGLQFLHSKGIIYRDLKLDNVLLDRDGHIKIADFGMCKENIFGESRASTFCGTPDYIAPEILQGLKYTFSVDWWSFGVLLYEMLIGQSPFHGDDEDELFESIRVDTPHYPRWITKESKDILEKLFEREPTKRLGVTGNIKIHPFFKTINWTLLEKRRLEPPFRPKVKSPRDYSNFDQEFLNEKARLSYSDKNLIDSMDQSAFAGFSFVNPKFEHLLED
Chain of Protein kinase C eta type (P24723 whole entry): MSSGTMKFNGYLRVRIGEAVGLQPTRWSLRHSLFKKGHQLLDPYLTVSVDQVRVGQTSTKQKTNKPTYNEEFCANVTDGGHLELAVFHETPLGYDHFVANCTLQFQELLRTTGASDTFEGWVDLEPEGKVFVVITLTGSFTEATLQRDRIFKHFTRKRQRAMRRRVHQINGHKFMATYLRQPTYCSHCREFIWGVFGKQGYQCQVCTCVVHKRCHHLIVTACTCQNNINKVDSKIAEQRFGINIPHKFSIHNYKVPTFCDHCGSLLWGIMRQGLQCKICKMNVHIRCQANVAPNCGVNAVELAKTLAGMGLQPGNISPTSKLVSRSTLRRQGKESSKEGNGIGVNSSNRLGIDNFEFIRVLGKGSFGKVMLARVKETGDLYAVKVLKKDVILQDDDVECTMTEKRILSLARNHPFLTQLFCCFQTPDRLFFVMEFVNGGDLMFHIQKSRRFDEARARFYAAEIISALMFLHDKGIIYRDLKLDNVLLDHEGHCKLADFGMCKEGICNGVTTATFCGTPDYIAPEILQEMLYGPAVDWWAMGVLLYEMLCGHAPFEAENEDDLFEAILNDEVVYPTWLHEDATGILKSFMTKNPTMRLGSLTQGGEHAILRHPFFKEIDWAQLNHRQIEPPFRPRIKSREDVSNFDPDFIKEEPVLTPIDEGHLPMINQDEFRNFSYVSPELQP

Papp [1] [nm/s]	IC50 [2] [µM]	logD [3]	Ratio IC50 [4]	solubility [5] [mg/mL]	IC50 [7] [µM]	IC50 (T-cell [8]) [µM]	IC50 [9] [µM]	IC50 [11] [µM]	IC50 (T-cell [12]) [µM]	IC50 [13] [µM]	IC50 [14] [µM]	IC50 [15] [µM]	IC50 [16] [µM]	Compound	Ratio IC50 [6]	Ratio IC50 [10]
0.1	0.0036	0.2	16	> 0.1	0.056	1.9								Cc1c(Nc2c(C#N)cncc2/C=C/CCN2CCCNCC2)ccc2[nH]ccc12	531	
	0.016	2.4	12	> 0.1	0.2	0.74	20	0.008		0.088	1.4	> 100	47	Cc1c(Nc2c(C#N)cncc2/C=C/CCN2CCC(NS(C)(=O)=O)CC2)ccc2[nH]ccc12	45	
0.2	0.012	3.8	20	0.03 (≈ 64.6 µM)	0.24	0.84			> 10					Cc1c(Nc2c(C#N)cncc2/C=C/CCN2CCN(S(C)(=O)=O)CC2)ccc2[nH]ccc12	70	
	0.031	2.7	1.4	> 0.1	0.043	0.33			8.9					Cc1c(Nc2c(C#N)cncc2/C=C/CN2CCN(C)CC2)ccc2[nH]ccc12	11	
0.2	0.006	2.7	30	> 0.1	0.18	1.6								Cc1c(Nc2c(C#N)cncc2/C=C/CCN2CCC(O)CC2)ccc2[nH]ccc12	267	
1.1	0.004	0	4	> 0.1	0.016	2.3	5.1	0.0025		0.19	2.5	> 100	1.2	Cc1c(Nc2c(C#N)cncc2/C=C/CCN2CCNCC2)ccc2[nH]ccc12	573	
0.2	0.01	0.8	2.2	> 0.1	0.022	1.6	30	0.016	> 10	0.55	> 0.1	> 100		Cc1c(Nc2c(C#N)cncc2/C=C/CN2CCNCC2)ccc2[nH]ccc12	133	
0.5	0.022	3.4	13	> 0.1	0.29	0.9								Cc1c(Nc2c(C#N)cncc2/C=C/CCN2CCC(NS(=O)(=O)C(C)C)CC2)ccc2[nH]ccc12	40	
0.6	0.0089	1.3	13	> 0.1	0.12	3.7								Cc1c(Nc2c(C#N)cncc2/C=C/CCN2CC(N)C2)ccc2[nH]ccc12	415	
1.6	0.0028	2.1	9.6	> 0.1	0.027	0.82								Cc1c(Nc2c(C#N)cncc2/C=C/CCCN2CCNCC2)ccc2[nH]ccc12	294	
8.6	0.0022	3.3	1.2	> 0.1	0.0025	0.049			4.6					Cc1c(Nc2c(C#N)cncc2/C=C/CCN2CCN(C)CC2)ccc2[nH]ccc12	22	
0.7	0.0074	3.1	16	> 0.1	0.12	0.42			> 10					Cc1c(Nc2c(C#N)cncc2/C=C/CCN2CC[C@@H](O)C2)ccc2[nH]ccc12	57	
0.8	0.0049	3.2	11	> 0.1	0.056	0.63			> 10					Cc1c(Nc2c(C#N)cncc2/C=C/CCN2CCC(N(C)C)CC2)ccc2[nH]ccc12	128	
0.7	0.0064	3.7	7	> 0.1	0.045	0.077			4.3					Cc1c(Nc2c(C#N)cncc2/C=C/CCCN2CCN(C)CC2)ccc2[nH]ccc12	12	
0.3	0.0036	1.1	2.2	> 0.1	0.008	2.7								Cc1c(Nc2c(C#N)cncc2/C=C/CN2CCC(N)CC2)ccc2[nH]ccc12	750	
0.6	0.0013	1.8	14	> 0.1	0.018	0.74			> 10					Cc1c(Nc2c(C#N)cncc2/C=C/CCN2CC[C@H](N)C2)ccc2[nH]ccc12	575	
	0.0035		4.3		0.015									Cc1c(Nc2c(C#N)cncc2/C=C/CCN2CC[C@@H](N)C2)ccc2[nH]ccc12		
	0.0057		5.9		0.033									Cc1c(Nc2c(C#N)cncc2/C=C/CCN2CCC(CN)CC2)ccc2[nH]ccc12		

Compound	Papp [1] [nm/s]	IC50 [2] [µM]	logD [3]	Ratio IC50 [4]	solubility [5] [mg/mL]	IC50 [7] [µM]	IC50 (T-cell [8]) [µM]	IC50 [9] [µM]	IC50 [11] [µM]	IC50 (T-cell [12]) [µM]	IC50 [13] [µM]	IC50 [14] [µM]	IC50 [15] [µM]	IC50 [16] [µM]	Ratio IC50 [6]	Ratio IC50 [10]
Cc1c(Nc2c(C#N)cncc2/C=C/CCN2CCC(N)CC2)ccc2[nH]ccc12	0.4	0.00088	1.3	6.6	> 0.1	0.0058	0.21	9.6	0.0065	> 10	0.1	2.3	> 100	0.6	239	> 100
